These results are taken from ChEMBL document CHEMBL1148018, “Discovery and SAR development of thienopyridones: a class of small molecule AMPK activators” (Bioorg Med Chem Lett, 2007).

The source made the active and inactive calls. The rule behind the calls is not given here.

Experiment [1] is described as follows: (§1) Activation of AMPK in rat liver assessed as SAMS peptide phosphorylation. The format is functional, tissue-based. In a few lines: (§2)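 Kinase activity is read as phosphorylation of the SAMS peptide substrate. Substrate concentration is 20 in standard assays and 100 in additivity assays.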
The next experiment is filed under the species Rattus norvegicus. Described as §1. The format is functional, tissue-based. In a few lines:
as §2

By EC50 is commonly meant the concentration at which the effect is half-maximal. Regarding `O=c1[nH]c2scc(-c3ccccc3)c2c(O)c1Cl`, the concentration giving a half-maximal response (EC50) in experiment [1] came out at 88 µM. Turning to `Cn1c(=O)c(C#N)c(O)c2c(-c3ccc(Br)cc3)c(F)sc21`, in the experiment filed under Rattus norvegicus, the outcome was inactive.

Regarding `N#Cc1c(O)c2c(-c3ccc(Cl)cc3)csc2[nH]c1=O`, in experiment [1], the concentration giving a half-maximal response (EC50) turned out to be 81 µM. As to `N#Cc1c(O)c2c(-c3ccc(O)cc3)csc2[nH]c1=O`, the concentration for a half-maximal effect (EC50) in experiment [1] was found to be 20 µM. `N#Cc1c(O)c2c(-c3ccccc3)c(Br)sc2[nH]c1=O`: the half-maximal effective concentration (EC50) in experiment [1] stood at 5.8 µM.

Turning to `N#Cc1c(O)c2c(-c3ccc(F)cc3)csc2[nH]c1=O`, the concentration for a half-maximal effect (EC50) in experiment [1] stood at 84 µM. Take `Cn1c(=O)c(C#N)c(O)c2c(-c3ccccc3)csc21`: in the experiment listed under Rattus norvegicus, the result was inactive. `COC(=O)c1c(O)c2c(-c3ccccc3)csc2[nH]c1=O`: the 50% effective concentration (EC50) in experiment [1] amounted to 175 µM.

With `O=c1[nH]c2scc(-c3ccccc3)c2c(O)c1-c1ccccc1`, the result in the experiment filed under Rattus norvegicus was inactive.

As to `COCOc1ccc(-c2csc3[nH]c(=O)c(C#N)c(O)c23)cc1`, in experiment [1], the 50% effective concentration (EC50) came to 8 µM. Same read-out and setting: then `N#Cc1c(O)c2c(-c3ccccc3)c(Cl)sc2[nH]c1=O`, with 3.7 µM; and `COC(=O)c1ccc(-c2csc3[nH]c(=O)c(C#N)c(O)c23)cc1`, with 55 µM. On to `N#Cc1c(O)c2c(-c3ccc(F)cc3)c(Br)sc2[nH]c1=O`, for which the EC50 in experiment [1] came out at 10 µM.

As to `N#Cc1c(O)c2c(-c3ccc(O)cc3)c(Cl)sc2[nH]c1=O`, the concentration giving a half-maximal response (EC50) in experiment [1] was 2 µM.

As for `Cn1c(=O)c(C#N)c(O)c2c(-c3ccc(Cl)cc3)csc21`, the result in the experiment filed under Rattus norvegicus was inactive. Take `N#Cc1c(O)c2c(-c3ccc4c(c3)OCO4)csc2[nH]c1=O`: the EC50 in experiment [1] was 20 µM. With `C=CCc1ccc(-c2csc3[nH]c(=O)c(C#N)c(O)c23)cc1`, the concentration for a half-maximal effect (EC50) in experiment [1] stood at 40 µM. Turning to `COc1c(C#N)c(=O)[nH]c2scc(-c3ccccc3)c12`, in the experiment filed under Rattus norvegicus, the result was inactive. Same read-out and setting: then `Cn1c(=O)c(C#N)c(N)c2c(-c3ccc(Br)cc3)csc21`, with “inactive”. Regarding `N#Cc1c(O)c2c(-c3ccc(Br)cc3)csc2[nH]c1=O`, the EC50 in experiment [1] worked out at 72 µM.

As to `N#Cc1c(O)c2c(-c3cccc(O)c3)csc2[nH]c1=O`, the EC50 in experiment [1] turned out to be 38 µM. Consider `N#Cc1c(O)c2c(-c3ccccc3)c(-c3ccccc3O)sc2[nH]c1=O`, for which the outcome in the experiment listed under Rattus norvegicus was inactive. Regarding `N#Cc1c(O)c2c(-c3ccccc3)c([N+](=O)[O-])sc2[nH]c1=O`, in the experiment listed under Rattus norvegicus, the outcome was inactive.

Regarding `CN(C)c1c(O)c2c(-c3ccccc3)csc2[nH]c1=O`, the outcome in the experiment listed under Rattus norvegicus was inactive. Turning to `O=c1[nH]c2scc(-c3ccccc3)c2c(O)c1-c1cccs1`, the EC50 in experiment [1] turned out to be 183 µM. In the case of `O=c1cc(O)c2c(-c3ccccc3)csc2[nH]1`, the outcome in the experiment filed under Rattus norvegicus was inactive.

Regarding `COc1cccc(-c2c(O)c3c(-c4ccccc4)csc3[nH]c2=O)c1`, the EC50 in experiment [1] turned out to be 180 µM. On to `N#Cc1c(O)c2c(-c3ccccc3)csc2[nH]c1=O`, for which the EC50 in experiment [1] stood at 38 µM.
